# RGS4 block = human RGS4 inhibition | B-score at 10 µM | 310,000 tested, 0.45% active | HEK293 M3R/RGS4 inducible, Fluo-4 calcium flux; stronger effect = higher value; triggered by carbachol at its EC20;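 active = B-score, a plate-corrected calcium signal, over three deviations above library mean, with baseline fluorescence within five deviations of library mean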;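 also: RGS4 expression induced by doxycycline in cells with stable M3 receptor; B-score is computed from the integrated fluorescence ratio over baseline after carbachol; higher B-score means a larger calcium signal and so more RGS4 inhibition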
# Target sequence (P49798 whole entry, looked up): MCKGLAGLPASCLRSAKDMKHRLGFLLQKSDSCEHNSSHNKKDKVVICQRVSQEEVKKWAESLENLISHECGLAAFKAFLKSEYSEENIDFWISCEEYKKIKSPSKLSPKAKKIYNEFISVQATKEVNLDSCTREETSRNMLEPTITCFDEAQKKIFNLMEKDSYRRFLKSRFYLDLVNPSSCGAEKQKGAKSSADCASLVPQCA
# MrgX1 allo act = human MrgX1 positive allosteric modulation, primary screen. AID 588675. B-score at 10 µM. Q96LB2. 310,000 tested, 0.63% active. MrgX1-HEK293, Fluo-4 calcium flux, FDSS; stronger effect = higher value;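 active = plate-corrected calcium response at least 3 library SD above typical, normal starting fluorescence, not activating the receptor alone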;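 also: compound read alongside a low EC10 to EC30 dose of BAM8-22 agonist; peak minus trough fluorescence over baseline measured at the second addition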
# Target sequence (Q96LB2 whole entry, looked up): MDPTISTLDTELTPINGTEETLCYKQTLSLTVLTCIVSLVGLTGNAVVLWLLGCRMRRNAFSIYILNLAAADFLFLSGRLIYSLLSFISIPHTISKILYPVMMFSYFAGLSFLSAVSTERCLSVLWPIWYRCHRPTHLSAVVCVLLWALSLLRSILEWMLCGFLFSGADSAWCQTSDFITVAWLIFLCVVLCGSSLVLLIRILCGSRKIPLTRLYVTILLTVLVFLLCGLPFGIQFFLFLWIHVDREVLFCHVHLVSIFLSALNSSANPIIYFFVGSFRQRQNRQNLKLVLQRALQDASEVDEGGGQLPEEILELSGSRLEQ
# RGS4 act = RGS4 potentiation or activation | HEK293 M3R/inducible RGS4, carbachol calcium flux Fluo4; stronger effect = lower value | B-score at 10 µM | 310,000 tested, 0.92% active | AID 463111;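 active = B-score of the integrated calcium signal more than 4 SD below the library mean, with starting fluorescence not abnormally high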;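 also: negative B-score means reduced calcium response which marks RGS4 activation or potentiation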
#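 System – HEK293 FlpIn-TREx cells, stable M3R, doxycycline-inducible RGS4 · Reagent – ECmax carbachol challenge · Times – compound preincubation 20 min at room temperature before agonist · Technique – Fluo4 fluorescence kinetic imaging of calcium · Measure – B score of integrated Fluo4 ratio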
# MrgX1 ag = agonists of human MrgX1 receptor. 310,000 tested, 0.44% active. MrgX1-HEK293 cells, Fluo-4 calcium fluorescence, agonist mode; stronger effect = higher value. B-score at 10 µM;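 active = calcium response B-score plate-corrected fluorescence ratio at least 3 library SD, with starting fluorescence B-score inside 5 SD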
#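 Test system: Stable human MrgX1 HEK293 cell line | Schedule: Overnight plating before 1 h dye loading | Read-out basis: Baseline-normalised fluorescence change ratio, B-scored | Detection: Kinetic calcium dye fluorescence, Fluo-4 NW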
# MrgX1 antag = blocks BAM8-22 activation of human MrgX1 receptor | MRGX1-HEK293 calcium flux, Fluo-4, BAM8-22 antagonism; stronger effect = lower value | B-score at 10 µM | 310,000 tested, 1.3% active | AID 588676;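 active = calcium-response B-score plate-corrected more than 3 library SD below zero, starting fluorescence within 5 deviations, no agonist response on first addition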;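 also: peak minus trough fluorescence over baseline after final BAM8-22 challenge near maximal dose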
# MrgX1 ant reconf = confirmation of human MrgX1 receptor antagonists; remaining BAM8-22 calcium response % of control (stronger effect = lower value), % at 10 µM; shares compounds with MrgX1 antag; AID 602420; 2,300 tested, 19% active; MrgX1-HEK293, BAM8-22 calcium flux, Fluo-4; stronger effect = lower value;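 active = remaining agonist calcium response no higher than 100% minus 3 SD of agonist-only control wells, with starting fluorescence near control levels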;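 also: agonist BAM8-22 given at a near maximal EC90 to ECmax level; peak minus minimum fluorescence divided by baseline after agonist addition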
# HEK293 Ca flux = activity in parental HEK293 cells lacking MrgX1; shares compounds with MrgX1 antag; AID 624111; 4,000 tested, 2% active; fluorescence ratio F(max-min)/F0 at 10 µM; Fluo-4 calcium fluorescence, FDSS;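 active = duplicate-averaged calcium fluorescence ratio at least three times the standard deviation of buffer wells, a nonspecific response in parental cells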
# HEK293 Ca counter = counter-screen for MrgX1 allosteric activators: effect in parental HEK293 cells | shares compounds with MrgX1 antag | parental HEK293 calcium flux, Fluo-4 fluorescence ratio; stronger effect = higher value | fluorescence ratio F(max-min)/F0 at 10 µM | 4,000 tested, 0.4% active;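 active = calcium fluorescence ratio, averaged over duplicates, at least 3 SD of the buffer-well ratio, meaning a nonspecific response in receptor-free cells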;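 also: untransfected parental HEK293 lacking MrgX1 used as counterscreen for MrgX1 allosteric activators; fluorescence change taken during the second addition on a kinetic imager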
# HEK293 Ca cntr2 = activity in parental HEK293 cells lacking MrgX1 receptor | Fluo-4 calcium fluorescence (FDSS); stronger effect = higher value | AID 624115 | fluorescence ratio F(max-min)/F0 at 10 µM | shares compounds with MrgX1 antag | 4,000 tested, 8.7% active;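 active = calcium fluorescence ratio at least three times the spread of buffer wells, meaning a non-specific response in parental cells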
# A number is an active result; . = inactive; / = not tested or not shown. Sampled rows, rich in hits. Any-hit rate of the full collection: about 3.5%.
SMILES,RGS4 block,MrgX1 allo act,RGS4 act,MrgX1 ag,MrgX1 antag,MrgX1 ant reconf,HEK293 Ca flux,HEK293 Ca counter,HEK293 Ca cntr2
CCn1cnc2cc(NCc3ccc(C)cc3)ccc21,.,.,.,.,-4.6,.,.,.,.
COc1ccccc1/C=C/C1C(C(=O)OCC(C)C)=C(C)N=C2SCCC(=O)N21 (stereo unspecified),.,.,.,.,.,/,/,/,/
O=C1CCN(S(=O)(=O)c2ccc(Cl)cc2)CCN1,.,.,.,.,-4.6,84%,.,.,.
CC(NC(=O)Cn1cnnn1)C12CC3CC(CC(C3)C1)C2 (stereo unspecified),.,.,.,.,-6.79,.,.,.,.
CCOC(=O)c1cc2occc2n1CCCN1C(=O)c2ccccc2C1=O,.,.,.,.,-6.1,.,.,.,.
Cc1cccc(NC(=O)c2ccccc2NC(=O)C2CCCCC2)c1C,.,.,.,.,-4.97,.,.,.,.
CC(C)N(CC#CCC1(O)c2ccccc2-c2ccccc21)CCO,.,.,.,.,-6,.,.,.,.
O=C(CSc1nc(-c2ccc(F)cc2)cs1)N1CCc2ccccc21,.,.,.,.,.,/,/,/,/
CCCCC1CCC(C(=O)N(C)CC(=O)Nc2cccc(F)c2)CC1 (stereo unspecified),.,.,.,.,-5.38,.,.,.,.
Cc1cccc(C(CC(=O)O)NC(=O)C(F)(F)F)c1 (stereo unspecified),.,.,.,.,.,/,/,/,/
COC(=O)CN1C(=O)[C@H]2[C@@H](/C=C/c3ccccc3)N3C(=O)CN(CCO)C(=O)[C@@]3(Cc3ccccc3)[C@H]2C1=O,.,.,.,.,.,/,/,/,/
CC(C)(CNC(=O)c1cc2ccccc2o1)N1CCOCC1,.,.,.,.,-4.54,.,.,.,.
COC(=O)c1c(N2C(=O)Nc3ccccc3N2O)sc2c1CCCC2,.,.,.,.,.,/,/,/,/
Cc1cc(C(=O)CSc2nnc(Cc3ccccc3)o2)c(C)n1Cc1ccc2c(c1)OCO2,.,.,.,.,-7.5,.,.,.,.
COc1ccc(-c2csc(/C(C#N)=C\c3ccc(O)c([N+](=O)[O-])c3)n2)cc1OC,.,.,.,.,-11,41%,.,.,.
Cn1nc(C(=O)NNC(=O)CCc2ccccc2Cl)c2ccccc2c1=O,.,.,.,.,.,/,/,/,/
CCN1CCN(c2ncc(C(=O)Nc3c(F)cc(F)cc3Br)c3ccccc23)CC1,.,.,.,.,.,/,/,/,/
N#Cc1c2n(cnc1=O)CCCCC2,.,.,.,.,-4.94,.,.,.,.
CC1CC(C)CN(C(=S)Nc2ccc(SC(F)F)cc2)C1 (stereo unspecified),.,.,.,.,-5,.,.,.,.
C=C1CCN([C@@H](C)C(=O)OCc2cccc(C)c2)S(=O)(=O)c2ccccc21,.,.,.,.,-11,.,.,.,.
CCOc1cc(N2CCOCC2)c(OCC)cc1NC(=O)c1ccc(C)cc1,.,.,.,.,-12,.,.,.,.
CC(C)c1cc(C(=O)N2CCCC(CCC(=O)N3CCN(c4ccccn4)CC3)C2)no1 (stereo unspecified),.,.,.,.,.,/,/,/,/
C=CCC(O)(CCN1CCCCC1)c1ccccc1 (stereo unspecified),.,.,.,.,.,/,/,/,/
O=C(CNC(=O)c1ccc(Br)o1)NCc1ccc(Cl)cc1Cl,.,.,.,.,-4.78,.,.,.,.
COC(=O)c1ccc(NC(=O)C2C3C=CC(O3)C2C(=O)O)cc1 (stereo unspecified),.,.,.,.,-8.7,.,.,.,.
SMILES,RGS4 block,MrgX1 allo act,RGS4 act,MrgX1 ag,MrgX1 antag,MrgX1 ant reconf,HEK293 Ca flux,HEK293 Ca counter,HEK293 Ca cntr2
Cc1ccc(NC(=O)CCc2nc3ccccc3c(=O)[nH]2)cc1S(=O)(=O)N1CCOCC1,.,.,.,.,.,/,/,/,/
CCN(CC)CCCN(Cc1cc2cc3c(cc2[nH]c1=O)OCO3)C(=S)NCCOC,.,.,.,.,.,/,/,/,/
CSc1ccccc1N=CC1=C(O)CC(C)(C)CC1=O,.,.,.,.,.,/,/,/,/
COc1ccc(NC(=O)CSc2nc(=O)n(CCN(C)C)c3c2CCCC3)cc1OC,.,.,.,.,-5.6,.,.,.,.
Cc1cc(C(=O)NC(C)c2ccc3c(c2)OCO3)cs1 (stereo unspecified),.,.,.,.,-4.6,.,.,.,.
COc1cccc(NC(=O)c2nc(S(C)(=O)=O)ncc2Cl)c1,.,.,.,.,-5.54,.,.,.,.
CC(C)(CNC(=O)c1ccc(NS(=O)(=O)c2ccc(Br)cc2)cc1)N1CCOCC1,.,.,.,.,-6.5,51.2%,.,.,.
CC(NC(=O)c1ccc(NC2=NC3CS(=O)(=O)CC3S2)cc1)c1ccccc1 (stereo unspecified),.,.,.,.,.,/,/,/,/
O=C(O)Cc1sc(NC2CCCCC2)nc1-c1ccc(Cl)cc1,.,.,.,.,-9.6,82%,.,.,.
COC1OC(COC(=O)c2ccccc2)C(OC(=O)c2ccccc2)C1OC(=O)c1ccccc1 (stereo unspecified),.,.,.,.,-5.5,.,.,.,.
COC(=O)NNC(=O)c1ccc(Cl)cc1Cl,.,.,.,.,.,/,/,/,/
CN(CC(=O)Nc1c(Cl)cccc1Cl)C(=O)CNC(=O)c1ccc2ccccc2c1,.,.,.,.,.,/,/,/,/
O=C(NCCc1cccc(C(F)(F)F)c1)C1CCC(=O)N(C2CC2)C1 (stereo unspecified),.,.,.,.,.,/,/,/,/
O=C(NNC(=S)NC(=O)c1ccccc1[N+](=O)[O-])c1ccccc1[N+](=O)[O-],.,.,.,.,.,/,/,/,/
O=C(Nc1ccc(OCC(F)(F)C(F)F)c(C(F)(F)F)c1)c1ccccc1O,.,.,.,.,-5.7,.,.,.,.
N#CCSc1nnc(Cc2cccs2)n1C1CCCCC1,.,.,.,.,-4.75,.,.,.,.
O=c1[nH]c2ccccc2nc1/C=C/c1ccc(F)cc1,.,.,.,.,-7.97,.,.,.,.
COc1ccc(CCN2CC(C(=O)NC3CCCCC3)CC2=O)cc1OC (stereo unspecified),.,.,.,.,.,/,/,/,/
Cc1cc(OCC(=O)Nc2ccc(N3CCN(C(=O)c4ccco4)CC3)cc2)cc(C)c1Cl,.,.,.,.,.,/,/,/,/
CCOC(=O)CSc1[nH]c2cc(OC)ccc2c1[N+](=O)[O-],.,.,.,.,.,/,/,/,/
CCc1ccccc1S(=O)(=O)c1c(C)cc(C)nc1Cl,.,.,.,.,-5,.,.,.,.
O=C(Nc1ccccc1C(=O)N1CCCC1)C1CCN(c2ncccn2)CC1,.,.,.,.,-7.2,.,.,.,.
NC(=O)CSc1nnc(Cc2ccc3c(c2)OCO3)n1C1CCCCC1,.,.,.,.,-4.6,.,.,.,55
CC(=O)OCC1=C(C(=O)O)N2C(=O)C(NC(=O)c3ccc(F)cc3)C2SC1 (stereo unspecified),.,.,.,.,.,/,/,/,/
CC1CCCC(NC(=O)CCNC(=O)c2ccc(Br)cc2)C1C (stereo unspecified),.,.,.,.,.,/,/,/,/
